Data taken from ChEMBL document CHEMBL1126013, “Synthesis and evaluation of some water-soluble prodrugs and derivatives of taxol with antitumor activity” (J Med Chem, 1992).

Assays:
[1] = Solubility in water; format: physicochemical; settings: read-out: S
[2] = tested on: B16; assay: Concentration required to inhibit the proliferation of B16 melanoma cells was determined; format: functional, cell-based; settings: Mus musculus
[3] = tested on: B16; assay: Percentage change in cell number of B16 melanoma cells treated with 10e-5 M dose; format: functional, Mus musculus
Outline: (§1)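 B16 melanoma cells exposed to 10⁻⁵ or 10⁻⁶ M compound for 8 h, then rinsed three times with fresh medium. Cells then grown in drug-free medium for 48 h and counted. Result given as percent change relative to the cell number at time zero. Controls are the average of three experiments.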

[4] = tested on: B16; assay: Percentage change in cell number of B16 melanoma cells treated with 10e-6 M dose; format: functional, Mus musculus; outline: as §1
[5] = tested on: B16; assay: Relative effect on B16 melanoma cell proliferation was determined [IC50 (taxol)/IC50 (derivative)]; format: functional, Mus musculus
[6] = species on record: Bos taurus; assay: Relative effect on microtubular assembly (Tubulin polymerized by derivative/tubulin polymerized by taxol); format: functional
Outline: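 Bovine brain tubulin, purified from microtubule-associated proteins by phosphocellulose chromatography, used at 10 μM. Turbidity followed at 350 nm. Polymer pelleted at 200000g, 37 °C, 4 min, depolymerized on ice, and protein measured by Bradford.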

[7] = tested on: Mus musculus; assay: Initial average tumor weight was measured in mice induced with human mammary carcinoma at a dose of 30 mg/kg; format: functional
Outline: (§2)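 MX-1 human mammary carcinoma xenograft implanted under the renal capsule in mice. Study run at the National Cancer Institute following NIH Publication No. 84-2635. Tumor weights recorded at the start and at the end. Survivors counted after 11 days. %T/C = (Δ tumor weight treated/Δ tumor weight control) × 100 where the tumor grows, and (Δ tumor weight treated/initial control tumor weight) × 100 where it regresses.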

[8] = tested on: Mus musculus; assay: Initial average tumor weight was measured in mice induced with human mammary carcinoma at a dose of 5.9 mg/Kg; format: functional; outline: as §2
[9] = tested on: Mus musculus; assay: Initial average tumor weight was measured in mice induced with human mammary carcinoma at a dose of 8.9 mg/Kg; format: functional; outline: as §2
[10] = tested on: Mus musculus; assay: Initial average tumor weight was measured in mice induced with human mammary carcinoma at a dose of 20 mg/Kg; format: functional; outline: as §2
[11] = tested on: Mus musculus; assay: Initial average tumor weight was measured in mice induced with human mammary carcinoma at a dose of 13 mg/Kg; format: functional; outline: as §2
[12] = tested on: Mus musculus; assay: Number of survivors after 11 days at a dose of 13 mg/Kg tested in 6 mice; format: functional
Outline: (§3)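 MX-1 human mammary carcinoma xenograft implanted under the renal capsule of mice. The study was run at the National Cancer Institute following the procedures of NIH Publication No. 84-2635. Average tumor weight was recorded at the start and end of treatment, and survivors were counted after 11 days. Dosed groups were compared with an untreated control group.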

[13] = tested on: Mus musculus; assay: Number of survivors after 11 days at a dose of 20 mg/Kg tested in 6 mice; format: functional; outline: as §3
[14] = tested on: Mus musculus; assay: Number of survivors after 11 days at a dose of 30 mg/kg tested in 6 mice; format: functional; outline: as §3
[15] = tested on: Mus musculus; assay: Tumor growth or regression measured as Percent treated by control at a dose of 8.9 mg/kg to mice with MX-1 xenograft; format: functional
Outline: (§4)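 Subrenal capsule human mammary carcinoma (MX-1) xenograft in mice, run at the National Cancer Institute by NIH Publication No. 84-2635 procedures. Initial and final average tumor weights recorded, with survivors counted after 11 days. %T/C is (Δ tumor weight treated/Δ tumor weight controls)×100 for growing tumors. For regressing tumors it is (Δ tumor weight treated/initial control tumor weight)×100.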

[16] = tested on: Mus musculus; assay: Tumor growth or regression measured as Percent treated by control at a dose of 20 mg/Kg to mice with MX-1 xenograft; CR refers to complete remission or when the tumor is no longer detectable; format: functional, organism-based; outline: as §2
[17] = tested on: Mus musculus; assay: Tumor growth or regression measured as Percent treated by control at a dose of 30 mg/Kg to mice with MX-1 xenograft; Tox refers to toxicity or when < 65% of the animals survive the test; format: functional, organism-based; outline: as §2
[18] = tested on: Mus musculus; assay: Tumor growth or regression measured as Percent treated by control at a dose of 5.9 mg/Kg to mice with MX-1 xenograft; format: functional; outline: as §4
[19] = tested on: Mus musculus; assay: Tumor growth or regression measured as Percent treated by control at a dose of 13 mg/Kg to mice with MX-1 xenograft; CR refers to complete remission or when the tumor is no longer detectable; format: functional, organism-based; outline: as §2
[20] = tested on: Mus musculus; assay: Number of survivors after 11 days at a dose of 5.9 mg/Kg tested in 6 mice; format: functional; outline: as §3
[21] = tested on: Mus musculus; assay: Number of survivors after 11 days at a dose of 8.9 mg/Kg tested in 6 mice; format: functional; outline: as §3
[22] = tested on: Mus musculus; assay: Final average tumor weight was measured in mice induced with human mammary carcinoma at a dose of 20 mg/Kg; format: functional; outline: as §2
[23] = tested on: Mus musculus; assay: Final average tumor weight was measured in mice induced with human mammary carcinoma at a dose of 30 mg/kg; format: functional; outline: as §2
[24] = tested on: Mus musculus; assay: Final average tumor weight was measured in mice induced with human mammary carcinoma at a dose of 5.9 mg/Kg; format: functional; outline: as §2
[25] = tested on: Mus musculus; assay: Antitumor activity of taxoland the derivative against mammary carcinoma xenograft in mice; format: functional; outline: as §2
[26] = tested on: Mus musculus; assay: Final average tumor weight was measured in mice induced with human mammary carcinoma at a dose of 8.9 mg/Kg; format: functional; outline: as §2
[27] = tested on: Mus musculus; assay: final average tumor weight was measured in mice induced with human mammary carcinoma at a dose of 13 mg/Kg; format: functional; outline: as §4
[28] = tested on: Mus musculus; assay: Initial average tumor weight was measured in mice induced with human mammary carcinoma at a dose of 4.13 mg/Kg; format: functional; outline: as §2
[29] = tested on: Mus musculus; assay: Initial average tumor weight was measured in mice induced with human mammary carcinoma at a dose of 8.25 mg/Kg; format: functional; outline: as §2
[30] = tested on: Mus musculus; assay: Initial average tumor weight was measured in mice induced with human mammary carcinoma at a dose of 16.5 mg/Kg; format: functional; outline: as §2
[31] = tested on: Mus musculus; assay: Number of survivors after 11 days at a dose of 16.5 mg/Kg tested in 4 mice; format: functional; outline: as §3
[32] = tested on: Mus musculus; assay: Number of survivors after 11 days at a dose of 33 mg/Kg tested in 5 mice; format: functional; outline: as §3
[33] = tested on: Mus musculus; assay: Tumor growth or regression measured as Percent treated by control at a dose of 8.25 mg/Kg to mice with MX-1 xenograft; format: functional; outline: as §4
[34] = tested on: Mus musculus; assay: Tumor growth or regression measured as Percent treated by control at a dose of 33 mg/Kg to mice with MX-1 xenograft; CR refers to complete remission or when the tumor is no longer detectable; format: functional, organism-based; outline: as §2
[35] = tested on: Mus musculus; assay: Tumor growth or regression measured as Percent treated by control at a dose of 4.13 mg/Kg to mice with MX-1 xenograft; format: functional; outline: as §4
[36] = tested on: Mus musculus; assay: Number of survivors after 11 days at a dose of 4.13 mg/Kg tested in 5 mice; format: functional; outline: as §3
[37] = tested on: Mus musculus; assay: Tumor growth or regression measured as Percent treated by control at a dose of 16.5 mg/Kg to mice with MX-1 xenograft; format: functional; outline: as §2
[38] = tested on: Mus musculus; assay: Number of survivors after 11 days at a dose of 8.25 mg/Kg tested in 4 mice; format: functional; outline: as §3
[39] = tested on: Mus musculus; assay: Final average tumor weight was measured in mice induced with human mammary carcinoma at a dose of 4.13 mg/Kg; format: functional; outline: as §2
[40] = tested on: Mus musculus; assay: Final average tumor weight was measured in mice induced with human mammary carcinoma at a dose of 16.5 mg/Kg; format: functional; outline: as §2
[41] = tested on: Mus musculus; assay: Final average tumor weight was measured in mice induced with human mammary carcinoma at a dose of 8.25 mg/Kg; format: functional; outline: as §2
[42] = tested on: Mus musculus; assay: final average tumor weight was measured in mice induced with human mammary carcinoma at a dose of 33 mg/Kg; format: functional; outline: as §4
[43] = tested on: Mus musculus; assay: Initial average tumor weight was measured in mice induced with human mammary carcinoma at a dose of 33 mg/Kg; format: functional; outline: as §2

CC(=O)O[C@H]1C(=O)[C@@]2(C)[C@H]([C@H](OC(=O)c3ccccc3)[C@]3(O)C[C@H](OC(=O)[C@H](OC(=O)CN(C)C)[C@@H](NC(=O)c4ccccc4)c4ccccc4)C(C)=C1C3(C)C)[C@]1(OC(C)=O)CO[C@@H]1C[C@@H]2O.CS(=O)(=O)O
solubility [1]: 4.83 mM
IC50 [2]: 21 nM
Change in cell number [3]: 84%
Change in cell number [4]: 261%
Relative effect [5]: 0.9
Relative effect [6]: 0.25
Initial average tumor weight [7]: 0.68 mg
Initial average tumor weight [8]: 0.61 mg
Initial average tumor weight [9]: 0.77 mg
Initial average tumor weight [10]: 0.56 mg
Initial average tumor weight [11]: 0.64 mg
No. of survivors [12]: 4
No. of survivors [13]: 4
No. of survivors [14]: 1
T/C [15]: -53%
T/C [16]: Complete remission
T/C [17]: Toxic
T/C [18]: -78%
T/C [19]: Complete remission
No. of survivors [20]: 6
No. of survivors [21]: 5
Final average tumor weight [22]: 0 mg
Final average tumor weight [23]: 0 mg
Final average tumor weight [24]: 0.13 mg
Relative antitumor activity [25]: 2
Final average tumor weight [26]: 0.36 mg
Final average tumor weight [27]: 0 mg

CC(=O)O[C@H]1C(=O)[C@]2(C)[C@@H](OC(=O)CN(C)C)C[C@H]3OC[C@@]3(OC(C)=O)[C@H]2[C@H](OC(=O)c2ccccc2)[C@]2(O)C[C@H](OC(=O)[C@H](O)[C@@H](NC(=O)c3ccccc3)c3ccccc3)C(C)=C1C2(C)C.CS(=O)(=O)O
solubility [1]: > 1.87 mM
IC50 [2]: 44 nM
Change in cell number [3]: -60%
Change in cell number [4]: 222%
Relative effect [5]: 0.43
Relative effect [6]: 0.77
Initial average tumor weight [28]: 0.74 mg
Initial average tumor weight [29]: 0.81 mg
Initial average tumor weight [30]: 0.59 mg
No. of survivors [31]: 3
No. of survivors [32]: 4
T/C [33]: 23%
T/C [34]: Complete remission
T/C [35]: 34%
No. of survivors [36]: 4
T/C [37]: -93%
No. of survivors [38]: 4
Final average tumor weight [39]: 5.66 mg
Final average tumor weight [40]: 0.04 mg
Final average tumor weight [41]: 4.19 mg
Relative antitumor activity [25]: 3
Final average tumor weight [42]: 0 mg
Initial average tumor weight [43]: 0.74 mg
